Assay outcomes deposited in PubChem BioAssay by several laboratories.
MC4R antagonist = MC4R antagonists of cAMP signaling, primary screen, cell-based, TR-FRET, antagonist arm of biased-ligand search. 0.48% of 360,000 active. MC4R-expressing cells, MTII-stimulated cAMP, LANCE TR-FRET. Melanocortin receptor 4 (Homo sapiens), P32245. inhibition, % at 6.5 µM;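 active = inhibition above its plate's cutoff, the mean of tested wells on that plate plus 3 SD, cut at about 29% in these data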;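 also: 0% = Melanotan II alone and 100% = Melanotan II plus saturating MCL0020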
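Assay system: U2OS-MC4R stable cell line; Also added: Melanotan II; Technique: Eu-cAMP/anti-cAMP TR-FRET, emission 671 nm; Times: 30-min compound, 1-h challenge, 1-h detection, room temperature.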
NALP1 inh = NALP1 inflammasome inhibitors in reconstituted yeast, colorimetric, S. cerevisiae, triplicate retest; S. cerevisiae NALP1/ASC/caspase-1 growth, X-gal OD620, 72 h; inhibition, % at 10 µM; 0.61% of 280,000 active; AID 2071, 2009; in the data active = inhibition mostly above about 24%, no sharp cut-off; inactive = mostly below about 32%
TbMetRS inhib = T. brucei MetRS inhibitors, primary screen, biochemical, luminescence. inhibition, % at 11.9 µM. methionyl-tRNA synthetase (Trypanosoma brucei brucei). 0.4% of 360,000 active. purified T. brucei MetRS, ATP depletion, Kinase-Glo luminescence;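 active = inhibition above a per-plate cutoff of the control wells' mean inhibition plus 3 SD, cut at about 5.5% in these data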;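 also: 0% = DMSO wells median and 100% = median of wells with control inhibitor compound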
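assay system = parasite MetRS enzyme | timing = 15 min preincubation, 2 h reaction, all 25 °C | evaluation = percent inhibition relative to median high and low control wells | medium = HEPES buffer containing pyrophosphatase, BSA, spermine, DTT | compound = single dose, 11.9 µM final nominal, 0.9% final DMSO | detection = Kinase-Glo luminescence, ATP depletion format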
Bfl-1 A1 inh = caspase 3/7 activation in MEF A1-2A-BIM cells, primary screen, A1 inhibitor project, cell-based, luminescence, HTS; Caspase-Glo 3/7 luminescence, 3 h; percent of clofoctol response, vehicle zero; caspase activation, % (concentration not given with the values); 0.066% of 330,000 active; AID 2462, 2010;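 active = over half of replicate activation scores above 10%, or exactly half above 10 with the replicate mean above 10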
NLRP3 yeast inh = NALP3 inflammasome inhibitors in reconstituted yeast, primary screen, luminescence, uHTS. AID 2825, 2010. inhibition, % at 10 µM. Yeast reconstituted NLRP3/ASC/caspase-1, beta-gal luminescence, 24 h. 0.39% of 330,000 active;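 active = inhibition of 50% or more; inactive = inhibition below 50%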;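 also: plate controls were induced DMSO wells for no effect and uninduced yeast grown without galactose for full effect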
MC4R barr agon = MC4R agonists recruiting beta-arrestin, primary screen, cell-based, luminescence, agonist arm of biased-ligand search; Melanocortin receptor 4 (Homo sapiens), P32245; U2OS MC4R beta-arrestin complementation; percent of melanotan II response, DMSO zero; activation, % at 8.9 µM; 0.98% of 360,000 active; AID 540308, 2011;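 active = activation above a per-plate cutoff, the mean activation of sample wells on that plate plus 3 SD, cut at about 8% in these data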
cAMP nonselect = nonselective cAMP signaling inhibitors, parental cells, counter-screen for MC4R biased antagonist project, cell-based, TR-FRET, U2OS, forskolin, triplicate; AID 602193, 2012; inhibition, % at 6.5 µM; shares compounds with MC4R antagonist; LANCE TR-FRET; 26% of 1,600 active;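 active = mean inhibition over triplicates above the low-control well mean plus 3 SD, set per campaign, cut at about 13% in these data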;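 also: signal is single emission at 671 nm which falls as cellular cAMP rises; 0% = forskolin-stimulated wells and 100% = buffer without forskolin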
MC4R antag conf = MC4R cAMP antagonists, retest, confirmation, cell-based, TR-FRET; shares compounds with MC4R antagonist; MC4R-expressing cells, MTII-stimulated cAMP; inhibition, % at 6.5 µM; 27% of 1,600 active; AID 602195, 2012; in the data active = inhibition above about 29%;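 also: 0% = agonist stimulated wells alone and 100% = agonist stimulated wells plus saturating reference antagonist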
MC4R barr ag = MC4R beta-arrestin agonists, retest, confirmation, cell-based, luminescence, U2OS; U2OS MC4R beta-arrestin recruitment; scaled DMSO 0%, Melanotan II 100%; shares compounds with MC4R barr agon; AID 602192, 2012; activation, % at 8.9 µM; 31% of 2,400 active;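 active = mean activation across replicates above the hit cutoff set in the earlier primary screen, cut at about 8% in these data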
MOR-DOR barr ag = agonists of MOR-DOR heterodimerization, counter-screen for MC4R biased agonist project, cell-based, luminescence; shares compounds with MC4R barr agon; U2OS PathHunter beta-arrestin, beta-gal luminescence; percent of deltorphin B response, DMSO zero; activation, % at 9.2 µM; 5.8% of 2,400 active;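 active = mean activation across replicates exceeds the hit threshold derived in the earlier primary screen, cut at about 18% in these data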;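 also: 100% = deltorphin B at 0.9 µM final and 0% = DMSO alone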
Target sequence (P35372 whole entry, looked up): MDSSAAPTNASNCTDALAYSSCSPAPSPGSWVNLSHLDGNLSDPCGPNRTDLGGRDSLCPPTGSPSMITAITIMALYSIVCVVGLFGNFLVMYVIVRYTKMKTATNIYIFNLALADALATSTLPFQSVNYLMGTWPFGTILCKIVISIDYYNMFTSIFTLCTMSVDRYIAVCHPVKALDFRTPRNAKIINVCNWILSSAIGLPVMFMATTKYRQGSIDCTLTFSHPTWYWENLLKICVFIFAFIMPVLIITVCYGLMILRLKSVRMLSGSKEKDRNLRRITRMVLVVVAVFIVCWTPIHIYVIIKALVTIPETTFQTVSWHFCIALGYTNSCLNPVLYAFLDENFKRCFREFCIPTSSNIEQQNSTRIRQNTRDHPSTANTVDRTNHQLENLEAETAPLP
Target sequence (P41143 whole entry, looked up): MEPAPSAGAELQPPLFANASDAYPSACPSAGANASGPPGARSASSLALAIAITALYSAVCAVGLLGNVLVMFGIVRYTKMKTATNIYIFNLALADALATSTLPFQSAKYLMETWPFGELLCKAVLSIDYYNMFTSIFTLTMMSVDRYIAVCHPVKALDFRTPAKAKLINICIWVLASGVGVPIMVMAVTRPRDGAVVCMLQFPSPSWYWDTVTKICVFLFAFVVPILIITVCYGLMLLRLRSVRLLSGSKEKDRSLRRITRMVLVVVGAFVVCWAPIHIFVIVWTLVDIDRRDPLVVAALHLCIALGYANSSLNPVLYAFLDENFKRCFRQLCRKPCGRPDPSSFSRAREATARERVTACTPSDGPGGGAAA
An asterisk follows results filed as active. Rows were chosen to be rich in hits. Some 2.5% of all compounds tested hit in one or more screens of this group.

Screening CCOc1cc(CNCCc2c[nH]c3ccccc23)cc(Cl)c1OCC returned MC4R antagonist 4.6, NALP1 inh 53.6*, TbMetRS inhib 0.7, Bfl-1 A1 inh -1.7, NLRP3 yeast inh 19.5, MC4R barr agon 14.9*, MC4R barr ag 17.2* and MOR-DOR barr ag 7.9.
Screening Cc1ccc(OCCOc2cccc(C=C3C(=O)NC(=O)NC3=O)c2)cc1 returned MC4R antagonist 10.2, NALP1 inh 6.1, TbMetRS inhib -0.6, Bfl-1 A1 inh -7.1, NLRP3 yeast inh 13.0 and MC4R barr agon -0.5.
`CC1CCCCC1NC(=O)CNC(=S)N1CC2CC(C1)c1cccc(=O)n1C2` (centres undefined) gave MC4R antagonist 11.4, NALP1 inh 0.0, TbMetRS inhib -0.4, Bfl-1 A1 inh 2.5, NLRP3 yeast inh 7.7 and MC4R barr agon -2.9.
`C=C1C(C)C2C(Cc3ccccc3)NC(=O)C23OC(=O)/C=C/C(O)CCCC(C)C/C=C/C3C1O` (centres undefined) gave MC4R antagonist 35.6*, TbMetRS inhib -0.3, MC4R barr agon 0.3, cAMP nonselect 1.3 and MC4R antag conf -1.8.
For CC12CCC3C(CC=C4CC(O)CCC43C)C1C/C(=C\c1ccccc1F)C2=O (centres undefined) the results were MC4R antagonist 6.6, NALP1 inh 15.5, TbMetRS inhib -0.2, Bfl-1 A1 inh 0.0, NLRP3 yeast inh 30.8, MC4R barr agon 26.9*, MC4R barr ag 25.2* and MOR-DOR barr ag 4.0.
For NC(N)=N/N=C/c1cn(-c2ccccc2)nc1-c1cccs1 the results were MC4R antagonist -3.8, NALP1 inh 6.7, TbMetRS inhib 0.1, Bfl-1 A1 inh -0.4, NLRP3 yeast inh 16.0, MC4R barr agon 11.9*, MC4R barr ag 18.8* and MOR-DOR barr ag 24.2*.
`Cc1nn(CC(C)C)c(Cl)c1C(=O)NC1CCCCC1` gave MC4R antagonist 1.7, TbMetRS inhib -0.1, NLRP3 yeast inh 26.0 and MC4R barr agon -1.7.
For CC(NC(=O)N1CC1(C)C)c1ccccc1 (centres undefined) the results were MC4R antagonist -8.8, TbMetRS inhib 0.3 and MC4R barr agon -1.5.
C#C[C@]1(O)[C@H](O)CC2C3CC[C@H]4C[C@@H](O)CC[C@]4(C)C3CC[C@@]21C (some centres undefined) was read as MC4R antagonist 2.4, TbMetRS inhib -0.1, Bfl-1 A1 inh -0.4, NLRP3 yeast inh 36.9 and MC4R barr agon -1.9.
For COc1ccc(CCN)cc1O the results were MC4R antagonist 5.2, TbMetRS inhib -1.4, Bfl-1 A1 inh 1.1, NLRP3 yeast inh 26.6 and MC4R barr agon -0.1.
For Nc1cccc(SC2CC(=O)N(c3ccc(Cl)cc3C(=O)c3ccccc3)C2=O)c1 (centres undefined) the results were MC4R antagonist -5.2, TbMetRS inhib -0.2, MC4R barr agon 9.7*, MC4R barr ag 3.9 and MOR-DOR barr ag 8.7.
For CC12CC[C@H]3[C@@H](CCC4(O)C[C@H](O)CCC34/C=N/NC(=O)c3ccccc3O)C1(O)CCC2C1=CC(=O)OC1 (some centres undefined) the results were MC4R antagonist 29.2*, TbMetRS inhib 3.8, Bfl-1 A1 inh -0.8, NLRP3 yeast inh 3.1, MC4R barr agon 6.1, cAMP nonselect -4.9 and MC4R antag conf -3.9.
Screening N[C@@H](Cc1c[nH]c2ccccc12)c1nnc(SCc2ccccc2)o1 returned MC4R antagonist 0.0, NALP1 inh 1.1, TbMetRS inhib 0.5, Bfl-1 A1 inh 0.2, NLRP3 yeast inh 19.1 and MC4R barr agon 0.4.
Screening O=C(NN=Cc1ccc(N(CCCl)CCCl)cc1)C(=O)c1c[nH]c2ccccc12 returned MC4R antagonist 30.8*, TbMetRS inhib 0.3, MC4R barr agon 0.9, cAMP nonselect 2.4 and MC4R antag conf 26.5.
Screening N[C@@H](Cc1c[nH]c2ccccc12)c1nnc(SCc2ccc(Cl)cc2)o1 returned MC4R antagonist -3.3, NALP1 inh 13.3, TbMetRS inhib 0.1, Bfl-1 A1 inh -0.2, NLRP3 yeast inh 6.2, MC4R barr agon 10.3*, MC4R barr ag 3.9 and MOR-DOR barr ag 6.2.
For O=C(NCNC(=O)NC1C(=O)NC(=O)N1CO)NC1C(=O)NC(=O)N1CO (centres undefined) the results were MC4R antagonist 7.5, TbMetRS inhib -2.0, Bfl-1 A1 inh 3.0, NLRP3 yeast inh 26.5 and MC4R barr agon -0.2.
COc1ccccc1N1C(=O)NC(=O)/C(=C\c2cnn(-c3ccccc3)c2)C1=O was read as MC4R antagonist 30.1*, NALP1 inh -6.4, TbMetRS inhib 0.9, Bfl-1 A1 inh 2.9, NLRP3 yeast inh 4.7, MC4R barr agon 2.3, cAMP nonselect 11.0 and MC4R antag conf 8.6.
CCOC(=O)c1c(NC(=O)c2c(N)n(CCCOC)c3nc4ccccc4nc23)sc2c1CCCC2 was read as MC4R antagonist 3.2, NALP1 inh 25.7, TbMetRS inhib -0.5, Bfl-1 A1 inh -0.3, NLRP3 yeast inh 27.2 and MC4R barr agon -1.1.
For Clc1ccc(C[n+]2c(-c3ccccc3)cc(-c3ccccc3)cc2-c2ccccc2)cc1 the results were MC4R antagonist -4.3, TbMetRS inhib -0.2, Bfl-1 A1 inh -1.0, NLRP3 yeast inh 16.5, MC4R barr agon 16.0*, MC4R barr ag 20.5* and MOR-DOR barr ag 7.2.
Screening COc1ccc(CC(=O)C2C(=O)N(C)c3ccccc32)cc1OC (centres undefined) returned MC4R antagonist -3.9, TbMetRS inhib -0.5 and MC4R barr agon -0.6.
